Assay results published in ChEMBL document CHEMBL1157820, “Vaccinia virus virulence factor N1L is a novel promising target for antiviral therapeutic intervention” (J Med Chem, 2010).
Activity calls are given as the source filed them. No cut-off for these calls is given here.

Legend:
N1L [1] = target: T1, N1L (Vaccinia virus, UniProt Q49PX0); assay: Displacement of FITC-conjugated BH3-Bak peptide from 1 uM Vaccinia virus recombinant N1L expressed in Escherichia coli BL21 (DE3) by fluorescence polarization assay; design: species or system Orthopoxvirus vaccinia
T1 sequence (Q49PX0 whole entry): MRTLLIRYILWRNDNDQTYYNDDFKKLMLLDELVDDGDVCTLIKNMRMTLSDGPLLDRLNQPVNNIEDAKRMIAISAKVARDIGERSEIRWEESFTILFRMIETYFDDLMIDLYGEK
How it was run: (§1)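 Fluorescence polarization competition: N1L or Bcl-XL incubated with 10 nM BH3-Bak peptide and titrated ligand. Bcl-XL run on the same plate as N1L. N1L tested at several concentrations, none below 500 nM. Normalized polarization vs log ligand fit to a variable-slope dose-response curve for competitive IC50.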

N1L [2] = target: T1, N1L; assay: Displacement of FITC-conjugated BH3-Bak peptide from 0.5 uM Vaccinia virus recombinant N1L expressed in Escherichia coli BL21 (DE3) by fluorescence polarization assay; design: species or system Orthopoxvirus vaccinia; how it was run: as §1
N1L [3] = target: T1, N1L; assay: Displacement of FITC-conjugated BH3-Bak peptide from Vaccinia virus recombinant N1L expressed in Escherichia coli BL21 (DE3) by fluorescence polarization assay; design: species or system Orthopoxvirus vaccinia; how it was run: as §1
HT-1080 = assay: Cytotoxicity against human HT1080 cells at >100 uM after 2.5 day by ATP lite assay; assay type: cell-based; details: ht-1080, 60 h
[4] = Therapeutic index, ratio of TC50 for african green monkey CV1 cells to EC50 for GFP-expressing Vaccinia virus WR infected in african green monkey CV1 cells; assay type: cell-based, CV-1; details: read-out: TI
[5] = Cytotoxicity against african green monkey CV1 cells at >100 uM after 2.5 day by ATP lite assay; assay type: cell-based; details: chlorocebus aethiops, cv-1, 60 h
[6] = Therapeutic index, ratio of TC50 for human HT1080 cells to EC50 for GFP-expressing Vaccinia virus WR infected in human HT1080 cells; assay type: cell-based, HT-1080; details: read-out: TI
N1L (Vaccinia virus) [7] = target: N1L (Vaccinia virus) (UniProt Q49PX0); assay: Binding affinity to Vaccinia virus recombinant N1L expressed in Escherichia coli BL21 (DE3) assessed as effect on enthalpy of protein unfolding at 106 uM by differential scanning calorimetry; details: Orthopoxvirus vaccinia
How it was run: (§2)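 DSC at 1 K/min scan rate under 3.0 atm. Samples in PBS with 1.0 mg/ml (71 μM) N1L, 2 or 5% DMSO, and compound at 71, 106 or 214 μM; DMSO-only reference. Melting temperature and enthalpy of unfolding (area under peak) taken from thermograms.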

N1L (Vaccinia virus) [8] = target: N1L (Vaccinia virus) (UniProt Q49PX0); assay: Binding affinity to Vaccinia virus recombinant N1L expressed in Escherichia coli BL21 (DE3) assessed as protein melting temperature at 106 uM by differential scanning calorimetry; details: Orthopoxvirus vaccinia; how it was run: as §2
Bcl-2-like protein 1 = Bcl-2-like protein 1 (Homo sapiens, UniProt Q07817); assay: Displacement of FITC-conjugated BH3-Bak peptide from human recombinant Bcl-XL expressed in Escherichia coli BL21 (DE3) by fluorescence polarization assay; how it was run: as §1
Bcl-2-like protein 1, sequence (Q07817 whole entry): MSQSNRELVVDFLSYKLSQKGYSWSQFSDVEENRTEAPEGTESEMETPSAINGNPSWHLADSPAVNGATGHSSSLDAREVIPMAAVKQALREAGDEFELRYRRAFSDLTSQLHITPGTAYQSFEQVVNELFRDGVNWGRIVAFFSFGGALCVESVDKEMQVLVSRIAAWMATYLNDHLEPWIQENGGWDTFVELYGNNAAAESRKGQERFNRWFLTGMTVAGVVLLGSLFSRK

[9] = target: Apoptosis regulator Bcl-2 (Homo sapiens, UniProt P10415); assay: Displacement of FITC-conjugated BH3-Bim peptide from human recombinant Bcl-2 expressed in Escherichia coli BL21 (DE3) by fluorescence polarization assay
Apoptosis regulator Bcl-2, sequence (P10415 whole entry, the tested form may be a part): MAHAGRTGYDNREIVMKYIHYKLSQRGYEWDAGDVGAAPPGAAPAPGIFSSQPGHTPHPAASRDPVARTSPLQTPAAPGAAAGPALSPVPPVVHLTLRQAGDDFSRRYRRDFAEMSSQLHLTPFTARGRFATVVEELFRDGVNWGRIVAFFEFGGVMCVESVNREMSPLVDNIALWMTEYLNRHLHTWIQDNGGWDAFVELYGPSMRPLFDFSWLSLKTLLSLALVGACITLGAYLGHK
How it was run: (§3)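 Fluorescence polarization competition with 10 nM BH3-Bim peptide against F1L or Bcl-2, run alongside N1L, with titrated ligand and a variable-slope dose-response fit for IC50. F1L construct: residues 35–190 from vaccinia WR as N-terminal GST fusion, expressed in E. coli BL21(DE3) (500 μM IPTG, 20 °C, 18 h), finished on Superdex 200 in 20 mM Tris pH 8.0, 100 mM NaCl.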

[10] = Displacement of FITC-conjugated BH3-Bim peptide from Vaccinia virus N-terminal GST-fused F1L expressed in Escherichia coli BL21 (DE3) by fluorescence polarization assay; design: species or system Orthopoxvirus vaccinia; how it was run: as §3
Vaccinia virus [11] = assay: Antiviral activity against GFP-expressing Vaccinia virus WR infected in human HT1080 cells after 2.5 days by fluorescence assay; assay type: functional, organism-based; details: Orthopoxvirus vaccinia, HT-1080, 60 h
Vaccinia virus [12] = assay: Antiviral activity against GFP-expressing Vaccinia virus WR infected in african green monkey CV1 cells after 2.5 days by fluorescence assay; assay type: functional, organism-based; details: Orthopoxvirus vaccinia, CV-1, 60 h
N1L (Vaccinia virus) [13] = target: N1L (Vaccinia virus) (UniProt Q49PX0); assay: Binding affinity to Vaccinia virus recombinant N1L expressed in Escherichia coli BL21 (DE3) assessed as protein melting temperature at 214 uM by differential scanning calorimetry; details: Orthopoxvirus vaccinia
How it was run: (§4)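 Differential scanning calorimetry of recombinant N1L at 1.0 mg/ml (71 μM) in PBS with 2 or 5% DMSO, plus 214 μM compound, against a DMSO-only reference. Scanned at 1 K/min under 3.0 atm. Melting temperature (Tm) is taken from the peak, and enthalpy of unfolding (ΔH) from the area under the DSC peak.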

N1L (Vaccinia virus) [14] = target: N1L (Vaccinia virus) (UniProt Q49PX0); assay: Binding affinity to Vaccinia virus recombinant N1L expressed in Escherichia coli BL21 (DE3) assessed as effect on enthalpy of protein unfolding at 214 uM by differential scanning calorimetry; details: Orthopoxvirus vaccinia; how it was run: as §4
N1L (Vaccinia virus) [15] = target: N1L (Vaccinia virus) (UniProt Q49PX0); assay: Binding affinity to Vaccinia virus recombinant N1L expressed in Escherichia coli BL21 (DE3) assessed as protein melting temperature at 71 uM by differential scanning calorimetry; details: Orthopoxvirus vaccinia; how it was run: as §2
N1L (Vaccinia virus) [16] = target: N1L (Vaccinia virus) (UniProt Q49PX0); assay: Binding affinity to Vaccinia virus recombinant N1L expressed in Escherichia coli BL21 (DE3) assessed as effect on enthalpy of protein unfolding at 71 uM by differential scanning calorimetry; details: Orthopoxvirus vaccinia; how it was run: as §2
N1L (Vaccinia virus) [17] = target: N1L (Vaccinia virus) (UniProt Q49PX0); assay: Destabilizing effect on Vaccinia virus recombinant N1L expressed in Escherichia coli BL21 (DE3) assessed as decrease in equilibrium constant of protein dimerization at 100 uM by analytical ultracentrifugation; details: Orthopoxvirus vaccinia
How it was run: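 Sedimentation equilibrium AUC of N1L in PBS at 0.45, 0.15 and 0.05 mg/ml, with 2% DMSO and compound at 50–100 μM. Spun at 20,000 rpm, 20 °C, 24 h. Data fit to a monomer–dimer or monomer–dimer–tetramer equilibrium model to obtain the dimerization KD.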

SMILES	IC50 (N1L [1])	IC50 (N1L [2])	IC50 (N1L [3])	Activity (N1L (Vaccinia virus) [7])	Tm (N1L (Vaccinia virus) [8])	further results
COc1ccc(C(C)c2cc(OC)c(OC)c(OC)c2)cc1 (stereo not given)	6600 nM	5600 nM	5600 nM	–	–	Activity (HT-1080): Non-toxic; selectivity ratio [4]: 50; Activity [5]: Non-toxic; selectivity ratio [6]: 50
Oc1cc(Cc2ccccc2)c(Cc2ccccc2)cc1O	1800 nM	900 nM	900 nM	inactive	48.6 °C	IC50 (Bcl-2-like protein 1): 8500 nM; IC50 [9]: 4700 nM; IC50 [10]: 600 nM
COc1ccc2ccccc2c1-c1c(O)ccc2ccccc12	3600 nM	1500 nM	1500 nM	–	–	–
COc1cc(C(c2ccc(O)c(OC)c2)c2ccc(O)c(OC)c2)ccc1O	12400 nM	8800 nM	8800 nM	–	–	–
COc1cc(C(=N\c2ccccc2)/C(=N/c2ccccc2)c2cc(OC)c(OC)c(OC)c2)cc(OC)c1OC	3500 nM	2400 nM	2400 nM	–	–	–
Oc1ccc(/C=N/c2ccccc2/N=C/c2ccc(O)c(O)c2)cc1O	1300 nM	1200 nM	1200 nM	inactive	52.3 °C	EC50 (Vaccinia virus [11]): 10900 nM; EC50 (Vaccinia virus [12]): 13200 nM; Activity (HT-1080): Non-toxic; selectivity ratio [4]: 5.6; Activity [5]: Non-toxic; selectivity ratio [6]: 5.6
COc1ccc(/C(=N/c2ccc(C)cc2)c2ccccc2)cc1	1700 nM	–	1700 nM	–	–	–
COc1ccc(CCc2cc(OC)c(O)c(OC)c2)cc1	7500 nM	5000 nM	5000 nM	–	–	Tm (N1L (Vaccinia virus) [13]): 54.4 °C; Activity (N1L (Vaccinia virus) [14]): inactive
COc1cc(C(c2ccccc2)c2ccccc2)c2ccccc2c1O	2000 nM	1800 nM	1800 nM	–	–	Tm (N1L (Vaccinia virus) [15]): 57.5 °C; Activity (N1L (Vaccinia virus) [16]): inactive
Oc1ccc(/C=C/c2cc(O)cc(O)c2)cc1 [RESVERATROL]	21900 nM	–	21900 nM	–	–	Tm (N1L (Vaccinia virus) [13]): 54.2 °C; Activity (N1L (Vaccinia virus) [14]): inactive; IC50 (Bcl-2-like protein 1): 190000 nM
COc1cc(-c2ccc3cc(OC)c(OC)c(OC)c3c2)cc(OC)c1OC	1600 nM	900 nM	900 nM	inactive	56.3 °C	EC50 (Vaccinia virus [11]): 16900 nM; EC50 (Vaccinia virus [12]): 13200 nM; Activity (N1L (Vaccinia virus) [17]): Active; Activity (HT-1080): Non-toxic; Activity [5]: Non-toxic; IC50 [10]: 1700 nM
Oc1cc(C(c2ccccc2)c2ccccc2)c2ccccc2c1O	1900 nM	600 nM	600 nM	inactive	54.9 °C	Activity (N1L (Vaccinia virus) [17]): Active; IC50 [10]: 1400 nM
